Measurements taken from ChEMBL document CHEMBL2163259, “ADME-guided design and synthesis of aryloxanyl pyrazolone derivatives to block mutant superoxide dismutase 1 (SOD1) cytotoxicity and protein aggregation: potential application for the treatment of amyotrophic lateral sclerosis” (J Med Chem, 2012).
Active and inactive are the calls of the source.

How the values were obtained:
[1] = system: Superoxide dismutase [Cu-Zn] (Homo sapiens), P00441 [G94A]; assay: Inhibition of SOD1 G93A mutant aggregation-induced cytotoxicity in rat PC12 cells assessed as cell viability incubated for 24 hrs and measured 72 hrs post compound dose by cytotoxicity protection assay; assay type: cell-based; details: PC-12
In short: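 PC12 cells expressing G93A SOD1-YFP fusion seeded 15000 cells/well, grown 24 h before dosing. 12-point dose response, top 32 μM, twofold dilutions. After 24 h, MG132 added (100 nM final). Viability measured 48 h later with Calcein-AM (1 μM final, 20 min, room temperature) fluorescence. EC50 derived from dose-response.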

[2] = Half life in human microsomes at 5 uM incubated for 1 hr at 37 degC in presence of NADPH; assay type: ADME, Microsome; details: 1 h, 5 µM
[3] = system: Caco-2; assay: Apparent permeability from basolateral to apical side in human Caco2 cells; assay type: ADME, cell-based
[4] = system: Cerebral cortex neuron; assay: Cytoprotection in rat Primary cortical neurons incubated for 24 hrs and measured 72 hrs post compound dose by cytotoxicity protection assay; assay type: functional, cell-based
In short: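 Primary cortical neurons from E18 Sprague-Dawley or Fischer 344 rat brain, dissociated with papain (2 mg/mL, 30 min, 37 °C), plated on poly-D-lysine at 20,000 cells/well, cultured 5 days (~90% neurons). Six-point dose response from 100 μM top, roughly one-third dilutions; 24 h pre-incubation, then MG132 100 nM. Viability read 48 h later by Calcein-AM (1 μM, 20 min, RT) fluorescence. Active = viability ≥5 SD above MG132 controls.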

[5] = Plasma concentration in B6SJL mouse at 300 mg/kg after 12 hrs by mass spectrometry; assay type: ADME, organism-based; parameters: dose 300 mg/kg
In short: (§1)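 B6SJL mice were given a single 300 mg/kg intraperitoneal bolus. Blood and brain were collected at 0, 1, 3, 6, 12 and 24 h, flash-frozen in liquid nitrogen and stored at -80 °C. Samples were analyzed by mass spectrometry with ESI ionization in MRM mode.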

[6] = Plasma concentration in B6SJL mouse at 300 mg/kg after 24 hrs by mass spectrometry; assay type: ADME, organism-based; parameters: dose 300 mg/kg; in short: as §1
[7] = AUClast in Sprague-Dawley rat at 1 mg/kg, iv; assay type: ADME, organism-based; parameters: dose 1 mg/kg, route intravenous, time 0 - last; details: plasma
In short: (§2)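 Sprague-Dawley rats given a single 1 mg/kg bolus, intravenous or oral. Plasma PK parameters (AUC, dose-normalised AUC, half-life, clearance, Vss, Cmax, Tmax, oral bioavailability) derived from plasma levels.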

[8] = Clearance in Sprague-Dawley rat at 1 mg/kg, iv; assay type: ADME, organism-based; parameters: dose 1 mg/kg, route intravenous; details: in vivo; in short: as §2
[9] = Tmax in Sprague-Dawley rat at 1 mg/kg, po; assay type: ADME, organism-based; parameters: dose 1 mg/kg, route oral; details: in vivo
In short: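 Sprague-Dawley rats received a single bolus of 1 mg/kg by i.v. or by oral route. Plasma PK parameters were derived from the plasma concentration profile.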

[10] = system: Rattus norvegicus; assay: Oral bioavailability in Sprague-Dawley rat at 1 mg/kg; assay type: ADME, organism-based; details: in vivo
In short: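 Sprague-Dawley rats received a single bolus of 1 mg/kg, given both intravenously and orally. Plasma PK parameters, including oral bioavailability (F%), were derived from the two routes.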

[11] = target: Cytochrome P450 1A2 (Homo sapiens, UniProt P05177); assay: Inhibition of CYP1A2; assay type: ADME
In short: (§3)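 Reversible inhibition of CYP isozymes in human liver microsomes, each isozyme with a single probe substrate. CYP3A4 tested with both testosterone and midazolam. IC50 determined.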

[12] = target: Cytochrome P450 2D6 (Homo sapiens, UniProt P10635); assay: Inhibition of CYP2D6; assay type: ADME; in short: as §3
Sequence of Cytochrome P450 2D6 (P10635 whole entry): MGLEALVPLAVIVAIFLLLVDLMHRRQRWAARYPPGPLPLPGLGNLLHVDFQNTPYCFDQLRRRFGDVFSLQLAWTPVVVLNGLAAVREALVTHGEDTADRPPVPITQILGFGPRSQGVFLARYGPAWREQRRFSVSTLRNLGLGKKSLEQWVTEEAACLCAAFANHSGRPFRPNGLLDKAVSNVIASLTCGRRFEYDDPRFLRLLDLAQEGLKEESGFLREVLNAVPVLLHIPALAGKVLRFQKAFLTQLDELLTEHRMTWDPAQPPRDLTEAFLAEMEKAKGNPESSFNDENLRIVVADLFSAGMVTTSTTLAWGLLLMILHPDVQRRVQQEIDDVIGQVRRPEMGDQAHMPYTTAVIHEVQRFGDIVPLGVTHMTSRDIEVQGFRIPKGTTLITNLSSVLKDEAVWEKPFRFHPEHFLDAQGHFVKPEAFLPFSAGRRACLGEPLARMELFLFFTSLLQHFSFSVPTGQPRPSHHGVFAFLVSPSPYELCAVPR

[13] = target: Cytochrome P450 3A4 (Homo sapiens, UniProt P08684); assay: Inhibition of CYP3A4 using testosterone as substrate; assay type: ADME; in short: as §3
Sequence of Cytochrome P450 3A4 (P08684 whole entry): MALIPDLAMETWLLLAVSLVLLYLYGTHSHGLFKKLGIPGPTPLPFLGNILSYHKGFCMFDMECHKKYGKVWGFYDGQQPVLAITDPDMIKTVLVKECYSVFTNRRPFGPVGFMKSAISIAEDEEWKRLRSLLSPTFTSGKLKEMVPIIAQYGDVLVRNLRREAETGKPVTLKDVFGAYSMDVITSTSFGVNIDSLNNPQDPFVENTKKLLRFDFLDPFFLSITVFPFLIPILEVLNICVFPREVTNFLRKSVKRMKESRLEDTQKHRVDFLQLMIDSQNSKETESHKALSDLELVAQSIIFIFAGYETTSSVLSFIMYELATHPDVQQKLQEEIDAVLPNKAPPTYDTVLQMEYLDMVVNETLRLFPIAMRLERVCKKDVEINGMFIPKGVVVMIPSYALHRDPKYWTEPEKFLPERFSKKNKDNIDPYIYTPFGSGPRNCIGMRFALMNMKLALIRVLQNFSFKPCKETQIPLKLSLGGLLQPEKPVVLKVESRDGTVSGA

[14] = target: Adenosine receptor A3 (Homo sapiens) (UniProt P0DMS8); assay: Inhibition of human adenosine A3 receptor at 10 uM by radioligand displacement assay
In short: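 Single concentration of 10 μM, tested in duplicate in a contract panel of 68 in vitro enzyme and receptor binding assays covering common adverse CNS, cardiovascular, pulmonary and genotoxic targets.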

[15] = target: Alpha-1D adrenergic receptor (Homo sapiens) (UniProt P25100); assay: Inhibition of human adrenergic alpha1D receptor at 10 uM by radioligand displacement assay
In short: (§4)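 LeadProfilingScreen panel of 68 in vitro enzyme and receptor assays. Compound tested at 10 μM in duplicate.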

[16] = target: Androgen receptor (Rattus norvegicus) (UniProt P15207); assay: Inhibition of rat testosterone receptor at 10 uM by radioligand displacement assay
Sequence of Androgen receptor (Rattus norvegicus) (P15207 whole entry S389L): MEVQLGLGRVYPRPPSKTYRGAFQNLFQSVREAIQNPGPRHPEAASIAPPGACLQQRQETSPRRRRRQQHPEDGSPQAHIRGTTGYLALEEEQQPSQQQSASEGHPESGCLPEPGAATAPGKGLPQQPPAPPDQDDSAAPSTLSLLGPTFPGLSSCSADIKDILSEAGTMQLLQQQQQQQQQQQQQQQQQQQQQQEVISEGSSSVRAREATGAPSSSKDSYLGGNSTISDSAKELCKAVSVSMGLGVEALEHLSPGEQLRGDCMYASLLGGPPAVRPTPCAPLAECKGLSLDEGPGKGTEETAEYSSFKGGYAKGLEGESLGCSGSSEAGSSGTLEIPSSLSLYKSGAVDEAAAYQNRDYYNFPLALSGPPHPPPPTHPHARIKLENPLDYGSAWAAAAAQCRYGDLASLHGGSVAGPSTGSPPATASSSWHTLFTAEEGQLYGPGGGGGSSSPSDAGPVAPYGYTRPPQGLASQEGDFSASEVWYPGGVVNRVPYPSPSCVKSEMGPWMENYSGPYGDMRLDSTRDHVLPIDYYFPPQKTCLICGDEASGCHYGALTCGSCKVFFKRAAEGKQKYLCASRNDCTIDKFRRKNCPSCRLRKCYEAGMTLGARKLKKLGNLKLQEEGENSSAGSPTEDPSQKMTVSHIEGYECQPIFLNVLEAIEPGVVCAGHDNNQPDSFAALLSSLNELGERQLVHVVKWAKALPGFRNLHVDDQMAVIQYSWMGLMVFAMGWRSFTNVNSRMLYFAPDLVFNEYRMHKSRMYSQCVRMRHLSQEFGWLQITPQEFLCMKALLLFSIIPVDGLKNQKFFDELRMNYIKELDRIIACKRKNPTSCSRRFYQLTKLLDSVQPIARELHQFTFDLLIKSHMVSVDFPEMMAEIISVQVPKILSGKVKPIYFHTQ
In short: (§5)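 Single concentration of 10 μM, tested in duplicate as part of a contracted panel of 68 in vitro enzyme and receptor assays. The panel covers common adverse CNS, cardiovascular, pulmonary and genotoxic targets.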

[17] = species: Rattus norvegicus; assay: Inhibition of rat N-type calcium channel at 10 uM by radioligand displacement assay; in short: as §5
[18] = species: Homo sapiens; assay: Inhibition of human dopamine […] receptor at 10 uM by radioligand displacement assay; in short: as §5
[19] = target: Histamine H1 receptor (Homo sapiens) (UniProt P35367); assay: Inhibition of human histamine H1 receptor at 10 uM by radioligand displacement assay; in short: as §5
Sequence of Histamine H1 receptor (Homo sapiens) (P35367 whole entry): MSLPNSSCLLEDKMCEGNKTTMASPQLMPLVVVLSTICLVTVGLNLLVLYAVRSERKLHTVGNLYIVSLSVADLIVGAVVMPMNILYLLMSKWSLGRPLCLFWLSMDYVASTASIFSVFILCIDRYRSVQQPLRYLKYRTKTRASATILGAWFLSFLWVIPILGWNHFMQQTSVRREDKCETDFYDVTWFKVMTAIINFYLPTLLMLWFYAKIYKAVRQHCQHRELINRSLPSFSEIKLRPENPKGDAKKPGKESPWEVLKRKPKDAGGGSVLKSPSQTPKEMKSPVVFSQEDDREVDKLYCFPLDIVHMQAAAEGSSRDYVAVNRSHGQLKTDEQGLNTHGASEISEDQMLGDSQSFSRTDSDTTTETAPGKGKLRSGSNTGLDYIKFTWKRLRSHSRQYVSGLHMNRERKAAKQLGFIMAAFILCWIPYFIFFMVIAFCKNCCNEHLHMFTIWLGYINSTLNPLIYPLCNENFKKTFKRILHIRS

[20] = target: Melatonin receptor type 1A (Homo sapiens) (UniProt P48039); assay: Inhibition of human MT1 receptor at 10 uM by radioligand displacement assay; in short: as §4
[21] = target: Muscarinic acetylcholine receptor M3 (Homo sapiens) (UniProt P20309); assay: Inhibition of human muscarinic M3 receptor at 10 uM by radioligand displacement assay; in short: as §5
Sequence of Muscarinic acetylcholine receptor M3 (Homo sapiens) (P20309 whole entry, looked up): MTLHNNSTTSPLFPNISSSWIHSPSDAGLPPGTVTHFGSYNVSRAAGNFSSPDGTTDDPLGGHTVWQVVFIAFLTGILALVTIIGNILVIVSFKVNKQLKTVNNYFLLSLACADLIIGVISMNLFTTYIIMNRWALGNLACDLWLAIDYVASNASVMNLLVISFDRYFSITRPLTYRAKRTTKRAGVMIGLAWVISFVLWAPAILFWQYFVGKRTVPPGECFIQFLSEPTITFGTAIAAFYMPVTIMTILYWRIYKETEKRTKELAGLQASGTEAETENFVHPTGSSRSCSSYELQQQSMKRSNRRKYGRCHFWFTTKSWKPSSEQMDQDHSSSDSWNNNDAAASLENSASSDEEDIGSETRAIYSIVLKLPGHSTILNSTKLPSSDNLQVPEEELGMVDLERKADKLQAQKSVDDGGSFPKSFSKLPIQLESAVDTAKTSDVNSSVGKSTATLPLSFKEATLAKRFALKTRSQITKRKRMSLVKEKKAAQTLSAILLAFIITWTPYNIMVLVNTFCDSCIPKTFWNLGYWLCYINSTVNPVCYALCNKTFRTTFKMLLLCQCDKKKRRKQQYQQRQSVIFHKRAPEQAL

[22] = species: Homo sapiens; assay: Inhibition of human nicotinic acetylcholine receptor at 10 uM by radioligand displacement assay; in short: as §5
[23] = target: Delta-type opioid receptor (Homo sapiens) (UniProt P41143); assay: Inhibition of human delta-type opioid receptor at 10 uM by radioligand displacement assay; in short: as §4
Sequence of Delta-type opioid receptor (Homo sapiens) (P41143 whole entry): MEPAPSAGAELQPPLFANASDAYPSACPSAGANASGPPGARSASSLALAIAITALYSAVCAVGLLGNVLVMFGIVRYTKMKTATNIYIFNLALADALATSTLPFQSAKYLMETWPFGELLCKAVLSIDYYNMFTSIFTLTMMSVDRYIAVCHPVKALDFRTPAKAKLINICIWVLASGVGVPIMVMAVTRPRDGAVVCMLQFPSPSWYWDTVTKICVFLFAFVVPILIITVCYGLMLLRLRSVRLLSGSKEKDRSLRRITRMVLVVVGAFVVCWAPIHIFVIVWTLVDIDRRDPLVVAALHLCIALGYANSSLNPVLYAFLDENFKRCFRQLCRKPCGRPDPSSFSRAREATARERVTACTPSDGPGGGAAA

[24] = species: Oryctolagus cuniculus; assay: Inhibition of rabbit Purinergic P2X receptor at 10 uM by radioligand displacement assay; assay type: tissue-based; in short: as §5
[25] = target: 5-hydroxytryptamine receptor 3A (Homo sapiens) (UniProt P46098); assay: Inhibition of human 5HT3A receptor at 10 uM by radioligand displacement assay; in short: as §4
[26] = target: Substance-P receptor (Homo sapiens) (UniProt P25103); assay: Inhibition of human tachykinin NK1 receptor at 10 uM by radioligand displacement assay; in short: as §5
Sequence of Substance-P receptor (Homo sapiens) (P25103 whole entry): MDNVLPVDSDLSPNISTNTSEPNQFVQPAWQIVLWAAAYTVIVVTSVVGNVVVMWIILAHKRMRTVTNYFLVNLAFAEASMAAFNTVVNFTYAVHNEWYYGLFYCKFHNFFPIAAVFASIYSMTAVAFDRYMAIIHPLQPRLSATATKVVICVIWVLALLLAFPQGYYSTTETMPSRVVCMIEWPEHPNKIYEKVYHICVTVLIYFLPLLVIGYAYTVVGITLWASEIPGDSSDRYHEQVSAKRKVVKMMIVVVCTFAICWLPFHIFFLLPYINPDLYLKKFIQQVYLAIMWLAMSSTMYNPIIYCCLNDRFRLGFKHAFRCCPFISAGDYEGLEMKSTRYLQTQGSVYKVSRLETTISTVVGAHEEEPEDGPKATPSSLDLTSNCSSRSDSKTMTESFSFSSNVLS

[27] = species: Rattus norvegicus; assay: Inhibition of rat thyroid hormone receptor at 10 uM by radioligand displacement assay; in short: as §5
[28] = target: Sodium-dependent dopamine transporter (Homo sapiens) (UniProt Q01959); assay: Inhibition of human dopamine transporter at 10 uM by radioligand displacement assay; in short: as §5
Sequence of Sodium-dependent dopamine transporter (Homo sapiens) (Q01959 whole entry): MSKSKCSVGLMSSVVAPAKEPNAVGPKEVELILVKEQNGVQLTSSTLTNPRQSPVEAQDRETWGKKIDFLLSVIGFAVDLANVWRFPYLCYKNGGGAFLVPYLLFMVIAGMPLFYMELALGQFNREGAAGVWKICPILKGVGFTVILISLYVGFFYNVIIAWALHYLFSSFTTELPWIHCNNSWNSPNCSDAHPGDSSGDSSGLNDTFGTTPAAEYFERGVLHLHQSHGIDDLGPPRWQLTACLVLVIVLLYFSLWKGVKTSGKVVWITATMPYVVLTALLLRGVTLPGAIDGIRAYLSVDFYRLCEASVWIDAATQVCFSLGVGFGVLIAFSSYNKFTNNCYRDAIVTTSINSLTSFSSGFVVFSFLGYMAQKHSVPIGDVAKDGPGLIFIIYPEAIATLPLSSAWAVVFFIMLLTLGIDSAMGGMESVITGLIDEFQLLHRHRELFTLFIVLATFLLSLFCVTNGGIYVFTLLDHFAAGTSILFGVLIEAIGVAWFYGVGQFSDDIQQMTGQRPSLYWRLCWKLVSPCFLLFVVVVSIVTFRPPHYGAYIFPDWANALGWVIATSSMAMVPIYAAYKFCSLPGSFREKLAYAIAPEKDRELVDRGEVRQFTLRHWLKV

[29] = target: Sodium-dependent serotonin transporter (Homo sapiens) (UniProt P31645); assay: Inhibition of human serotonin transporter at 10 uM by radioligand displacement assay; in short: as §5
Sequence of Sodium-dependent serotonin transporter (Homo sapiens) (P31645 whole entry, looked up): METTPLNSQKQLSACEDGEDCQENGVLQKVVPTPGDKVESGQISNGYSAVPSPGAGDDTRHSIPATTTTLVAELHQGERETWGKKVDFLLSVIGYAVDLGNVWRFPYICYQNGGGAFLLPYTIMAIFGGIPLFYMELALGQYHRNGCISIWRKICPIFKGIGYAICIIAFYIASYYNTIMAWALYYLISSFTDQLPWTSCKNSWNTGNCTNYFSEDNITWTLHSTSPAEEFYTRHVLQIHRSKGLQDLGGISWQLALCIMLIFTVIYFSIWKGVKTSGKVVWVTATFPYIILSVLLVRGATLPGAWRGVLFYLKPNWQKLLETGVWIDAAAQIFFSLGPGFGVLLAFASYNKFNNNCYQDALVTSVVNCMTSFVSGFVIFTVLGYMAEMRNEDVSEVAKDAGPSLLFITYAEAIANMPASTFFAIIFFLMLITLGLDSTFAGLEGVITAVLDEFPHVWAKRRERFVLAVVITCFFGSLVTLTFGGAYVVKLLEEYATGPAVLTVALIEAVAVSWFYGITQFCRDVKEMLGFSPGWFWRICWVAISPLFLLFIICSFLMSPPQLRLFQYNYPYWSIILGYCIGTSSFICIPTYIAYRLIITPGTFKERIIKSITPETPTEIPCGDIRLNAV

[30] = Toxicity in ip dosed wild type mouse administered twice daily; assay type: organism-based; details: in vivo
In short: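 Tolerability was tested in wild-type mice by i.p. injection twice daily. Each injection increased the dose one-fold, up to 75 mg/kg.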

[31] = system: Mus musculus; assay: Neuroprotective activity in SOD1 G93A mutant B6SJL mouse ALS model assessed as life extension at 1 mg/kg administered qd for 1 week (reference value: 125.7 +/- 4.9 days); assay type: functional
[32] = Drug uptake in B6SJL mouse brain at 300 mg/kg after 4 hrs; assay type: ADME, organism-based; parameters: dose 300 mg/kg; details: read-out: Drug uptake
In short: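 B6SJL mice given a 300 mg/kg intraperitoneal bolus. Blood and brain collected over 0–24 h, flash frozen in liquid nitrogen, stored at −80 °C. Analysed by mass spectrometry (ESI, MRM mode).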

[33] = system: Plasma; assay: Plasma protein binding in rat; assay type: ADME, cell-free
[34] = system: Plasma; assay: Plasma protein binding in human; assay type: ADME, cell-free

Which results are given for `O=c1cc(COc2cc(Cl)cc(Cl)c2)[nH][nH]1`?
Activity [1]: 100%; t1/2 [2]: 93 min; Papp [3]: 14.1 ×10⁻⁶ cm/s; Activity [4]: Active; concentration at 12 h [5]: 248 µM; concentration at 24 h [6]: 6.5 µM; AUC(0-t) [7]: 179 ng·h/mL; clearance [8]: 92 mL/min/kg; Tmax [9]: 15 min; F [10]: 27%; IC50 [11]: > 50 µM; IC50 [12]: > 50 µM; IC50 [13]: > 50 µM; inhibition [14]: 6%; inhibition [15]: 3%; inhibition [16]: 3%; inhibition [17]: 3%; inhibition [18]: 14%; inhibition [19]: 1%; inhibition [20]: 3%; inhibition [21]: -4%; inhibition [22]: 7%; inhibition [23]: 25%; inhibition [24]: 1%; inhibition [25]: 7%; inhibition [26]: 3%; inhibition [27]: 10%; inhibition [28]: 11%; inhibition [29]: -6%; MTD [30]: 75 mg/kg; Survival [31]: 129.2 days; concentration at 4 h [32]: 194 µM; PPB [33]: 98%; PPB [34]: 98%
